Activity calls are given as the source filed them. The rule behind the calls is not given here. Bridge positions count the residues as written; N and C are the ends. Peptide text beside a SMILES is read from it. I, II: the chains in the order shown.
System: Staphylococcus aureus
Assay: Antimicrobial activity against methicillin-resistant Staphylococcus aureus CCARM 3696 by radial diffusion assay
Type: functional, organism-based
In short: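 Radial diffusion. Washed mid-log MRSA (4 × 10^6 CFU) was mixed into 10 ml underlay of 1% agarose and 0.03% TSB in 9 mM NaP/1 mM sodium citrate, pH 7.4. Wells 3 mm wide received 5 μl of peptide at 200 μg/ml in 0.01% acetic acid. After 3 h at 37°C, a 1% agarose/6% TSB overlay was added and plates were incubated overnight. Clear zone diameter was read in units, 0.1 mm = 1 unit.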

In the case of `CC(C)C[C@H](NC(=O)CNC(=O)[C@H](Cc1cnc[nH]1)NC(=O)[C@H](Cc1cnc[nH]1)NC(=O)[C@H](CC(C)C)NC(=O)[C@H](CC(C)C)NC(=O)[C@H](C)NC(=O)[C@H](CCCCN)NC(=O)[C@@H](N)CCCCN)C(=O)N[C@@H](CC(N)=O)C(=O)N[C@@H](CSSC[C@H](NC(=O)[C@H](CC(N)=O)NC(=O)[C@H](CC(C)C)NC(=O)CNC(=O)[C@H](Cc1cnc[nH]1)NC(=O)[C@@H](N)Cc1cnc[nH]1)C(=O)N[C@@H](C)C(=O)N[C@@H](CCCCN)C(=O)NCC(=O)N[C@H](C(=O)N[C@@H](CC(C)C)C(=O)N[C@@H](C)C(N)=O)C(C)C)C(=O)N[C@@H](C)C(=O)N[C@@H](CCCCN)C(=O)NCC(=O)N[C@H](C(=O)N[C@@H](CC(C)C)C(=O)N[C@@H](C)C(N)=O)C(C)C` (I: H-KKALLHHGLNCAKGVLA-NH2 / II: H-HHGLNCAKGVLA-NH2; disulfide I:11-II:6), the Activity is reported as “inactive”.
With `CC(C)C[C@H](NC(=O)CNC(=O)[C@H](Cc1cnc[nH]1)NC(=O)[C@H](Cc1cnc[nH]1)NC(=O)[C@H](CC(C)C)NC(=O)[C@H](CC(C)C)NC(=O)[C@H](C)NC(=O)[C@H](CCCCN)NC(=O)[C@H](CCCCN)NC(=O)[C@H](Cc1c[nH]c2ccccc12)NC(=O)[C@@H](N)CCCCN)C(=O)N[C@@H](CC(N)=O)C(=O)N[C@@H](CSSC[C@H](NC(=O)[C@H](CC(N)=O)NC(=O)[C@H](CC(C)C)NC(=O)CNC(=O)[C@H](Cc1cnc[nH]1)NC(=O)[C@@H](N)Cc1cnc[nH]1)C(=O)N[C@@H](C)C(=O)N[C@@H](CCCCN)C(=O)NCC(=O)N[C@H](C(=O)N[C@@H](CC(C)C)C(=O)N[C@@H](C)C(N)=O)C(C)C)C(=O)N[C@@H](C)C(=O)N[C@@H](CCCCN)C(=O)NCC(=O)N[C@H](C(=O)N[C@@H](CC(C)C)C(=O)N[C@@H](C)C(N)=O)C(C)C` (I: H-KWKKALLHHGLNCAKGVLA-NH2 / II: H-HHGLNCAKGVLA-NH2; disulfide I:13-II:6) the Activity was “Active”.
For `CC(C)C[C@H](NC(=O)CNC(=O)[C@H](Cc1cnc[nH]1)NC(=O)[C@H](Cc1cnc[nH]1)NC(=O)[C@H](CC(C)C)NC(=O)[C@H](CC(C)C)NC(=O)[C@H](C)NC(=O)[C@H](CCCCN)NC(=O)[C@H](CCCCN)NC(=O)[C@H](Cc1c[nH]c2ccccc12)NC(=O)[C@@H](N)CCCCN)C(=O)N[C@@H](CC(N)=O)C(=O)N[C@@H](CSSC[C@H](NC(=O)[C@H](CC(N)=O)NC(=O)[C@H](CC(C)C)NC(=O)CNC(=O)[C@H](Cc1cnc[nH]1)NC(=O)[C@H](Cc1cnc[nH]1)NC(=O)[C@H](CC(C)C)NC(=O)[C@H](CC(C)C)NC(=O)[C@H](C)NC(=O)[C@H](CCCCN)NC(=O)[C@@H](N)CCCCN)C(=O)N[C@@H](C)C(=O)N[C@@H](CCCCN)C(=O)NCC(=O)N[C@H](C(=O)N[C@@H](CC(C)C)C(=O)N[C@@H](C)C(N)=O)C(C)C)C(=O)N[C@@H](C)C(=O)N[C@@H](CCCCN)C(=O)NCC(=O)N[C@H](C(=O)N[C@@H](CC(C)C)C(=O)N[C@@H](C)C(N)=O)C(C)C` (I: H-KWKKALLHHGLNCAKGVLA-NH2 / II: H-KKALLHHGLNCAKGVLA-NH2; disulfide I:13-II:11), the Activity was “Active”.

From ChEMBL document CHEMBL1275595, “Antimicrobial activity of a halocidin-derived peptide resistant to attacks by proteases” (2010)
